Key:
[1] = Cmin in human at titreated dose from day 1 to 4 followed by 200 mg, po QD administered up to day 11 measured on day 4 at 12 hrs; assay type: ADME, organism-based; settings: in vivo, read-out: Cmin
Method in brief: (§1)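 Healthy male volunteers took part in a double-blind, randomized, placebo-controlled dose-escalation study, with cohorts of 8 (6 on drug, 2 on placebo). Each subject got an oral dose on day 1, then a 2-day washout, then dosing on days 4–11. The 200 mg qd group was titrated over days 1–4. Venous plasma was sampled predose and 0.5–12 h postdose on days 1, 4 and 11, and predose on days 5–10 for troughs.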

[2] = AUC (0 to 12 hrs) in human at 100 mg, po BID administered on day 1 followed by 2-day wash out period after which dosing continued up to day 11 measured on day 4; assay type: ADME, organism-based; set-up: time < 12 hr, dose 100 mg, route oral; settings: plasma
Method in brief: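 Double-blind, placebo-controlled, randomized dose-escalation study in healthy male volunteers, six cohorts of eight (six active, two placebo). Oral dose on day 1, two-day washout, then dosing days 4–11; the 200 mg qd cohort was titrated over days 1–4. Venous blood taken predose and at 0.5–12 h on days 1, 4 and 11; plasma drug measured. τ 12 h (bid), 24 h (qd), 8 h (tid), 6 h (qid).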

[3] = Tmax in human at 150 mg, po BID administered on day 1 followed by 2-day wash out period after which dosing continued up to day 11 measured on day 1; assay type: ADME, organism-based; settings: in vivo
Method in brief: (§2)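 Double-blind, placebo-controlled, randomized multiple oral dose study in healthy male volunteers (cohorts of eight; six active, two placebo). Dose given on day 1, then a two-day washout, then dosing days 4–11; for the QD arm, subjects were titrated over days 1–4. Venous plasma sampled predose and 0.5, 1, 1.5, 2, 4, 6, 8, 10, 12 h postdose on days 1, 4 and 11. Tmax reported as median (min–max).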

[4] = tested on: Homo sapiens; assay: Antidyslipidemic activity in dyslipidemia patient assessed as change in HDL-c level at 150 mg administered TID during four week study relative to control; assay type: functional
[5] = Cmax in human at 50 mg, po BID administered on day 1 followed by 2-day wash out period after which dosing continued up to day 11 measured on day 4; assay type: ADME, organism-based; set-up: dose 50 mg, route oral; settings: in vivo; method in brief: as §1
[6] = Cmax in human at titreated po dose administered from day 1 to 4 followed by 200 mg, po QD administered up to day 11 measured on day 4; assay type: ADME, organism-based; set-up: dose 200 mg, route oral; settings: in vivo; method in brief: as §1
[7] = tested on: Rhesus monkey; assay: Dose normalized Cmax in po dosed rhesus monkey; assay type: ADME, organism-based, Macaca mulatta; settings: in vivo
[8] = tested on: Mus musculus; assay: Dose normalized Cmax in po dosed mouse; assay type: ADME, organism-based; settings: in vivo
[9] = Tmax in human at 150 mg, po TID administered on day 1 followed by 2-days wash out period after which dosing continued up to day 11 measured on day 1; assay type: ADME, organism-based; settings: in vivo; method in brief: as §2
[10] = Volume of distribution in mouse; assay type: ADME, organism-based; settings: in vivo
[11] = target: Cytochrome P450 2D6 (Homo sapiens, UniProt P10635); assay: Activity at CYP2D6; assay type: ADME
[12] = Tmax in human at 100 mg, po BID administered on day 1 followed by 2-day wash out period after which dosing continued up to day 11 measured on day 4; assay type: ADME, organism-based; settings: in vivo; method in brief: as §2
[13] = Cmin in human at 150 mg, po TID administered on day 1 followed by 2-days wash out period after which dosing continued up to day 11 measured on day 4 at 8 hrs; assay type: ADME, organism-based; settings: in vivo, read-out: Cmin; method in brief: as §1

Chain of Cytochrome P450 2D6 (P10635 whole entry): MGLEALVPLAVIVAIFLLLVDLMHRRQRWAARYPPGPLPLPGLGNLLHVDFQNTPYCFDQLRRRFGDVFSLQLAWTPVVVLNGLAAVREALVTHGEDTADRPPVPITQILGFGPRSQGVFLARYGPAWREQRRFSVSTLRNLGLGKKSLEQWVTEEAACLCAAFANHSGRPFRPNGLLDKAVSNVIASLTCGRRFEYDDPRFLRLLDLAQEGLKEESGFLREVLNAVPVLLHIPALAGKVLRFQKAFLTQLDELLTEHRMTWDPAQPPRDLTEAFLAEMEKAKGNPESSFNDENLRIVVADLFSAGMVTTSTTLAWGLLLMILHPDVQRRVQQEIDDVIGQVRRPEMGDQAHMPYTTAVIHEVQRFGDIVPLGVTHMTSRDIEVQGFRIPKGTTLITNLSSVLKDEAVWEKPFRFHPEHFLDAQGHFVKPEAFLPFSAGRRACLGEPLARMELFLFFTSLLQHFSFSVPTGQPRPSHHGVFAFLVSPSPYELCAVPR

Compound: O=C(O)c1n[nH]c2c1C[C@H]1C[C@@H]21
- concentration at 12 h [1]: 0.244 nM
- AUC at 12 h [2]: 0.0657 µM·h
- Tmax [3]: 1.25 h
- Activity [4]: 4.6%
- Cmax [5]: 12.3 nM
- Cmax [6]: 56.3 nM
- Cmax/dose [7]: 5.1 µM·kg/mg
- Cmax/dose [8]: 3.5 µM·kg/mg
- Tmax [9]: 0.5 h
- Vd [10]: 0.75 L/kg
- Activity [11]: Not Active
- Tmax [12]: 1 h
- concentration at 8 h [13]: 0.583 nM
